Experimental data: ChEMBL document CHEMBL4138266, “Lysine Analogue of Polymyxin B as a Significant Opportunity for Photodynamic Antimicrobial Chemotherapy” (ACS Med Chem Lett, 2018)
≈ marks a conversion by molar mass, not a printed value. Calls of active or inactive are those of the source. No cut-off for these calls is given here.

Assays:
Pseudomonas aeruginosa [1] = assay: Bactericidal activity against Pseudomonas aeruginosa CIP76110 incubated for 30 mins under dark conditions; assay type: organism-based; details: 0.5 h
In short: (§1)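 Minimal bactericidal concentration (MBC) was determined in tryptic soy medium with log-phase bacteria at 37 °C. Plates were either kept in the dark or given 20 h of white light at 4.83 mW/cm². MBC was taken as the concentration killing 99.99% of bacteria, i.e. a 4-log reduction versus the untreated control.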

Escherichia coli [2] = assay: Photobactericidal activity against Escherichia coli CIP54.8T irradiated with white light at 4.83 mW/cm2 for 20 hrs; assay type: functional; details: light or radiation study; in short: as §1
Pseudomonas aeruginosa [3] = assay: Photobactericidal activity against Pseudomonas aeruginosa CIP76110 irradiated with white light at 4.83 mW/cm2 for 20 hrs; assay type: functional; details: CIP76110, light or radiation study; in short: as §1
Escherichia coli [4] = assay: Bactericidal activity against Escherichia coli CIP54.8T incubated for 30 mins under dark conditions; assay type: organism-based; details: 0.5 h; in short: as §1
Pseudomonas aeruginosa [5] = assay: Photobactericidal activity against Pseudomonas aeruginosa assessed as PI-positive and PS-positive cell population at 1 uM incubated for 30 mins followed by 1 washing by propidium iodide staining based flow cytometry; assay type: functional
In short: (§2)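 Bacteria were incubated with 1 µM conjugate for 30 min at 37 °C, washed with saline, then stained with propidium iodide (0.01 mg/mL) to assess viability. Samples were analysed by flow cytometry. Q1 is the PI-positive (permeable membrane) population; Q2 is double positive for PI and photosensitizer fluorescence.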

NHDF [6] = assay: Cytotoxicity against human NHDF cells assessed as reduction in cell viability at 5 to 5000 nM irradiated with white light at 4.83 mW/cm2 for 2 hrs measured after 24 hrs by MTT assay; assay type: cell-based; details: 5 µM
NHDF [7] = assay: Cytotoxicity against human NHDF cells assessed as reduction in cell viability at 5 to 5000 nM incubated under dark conditions for 2 hrs measured after 24 hrs by MTT assay; assay type: cell-based; details: 5 µM
Pseudomonas aeruginosa [8] = assay: Photobactericidal activity against Pseudomonas aeruginosa pretreated for 30 mins followed by compound wash out with subsequent irradiation with white light at 4.83 mW/cm2; assay type: functional, organism-based
In short: (§3)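 Bacteria were pre-incubated with conjugate in 1X PBS (P. aeruginosa at 1 µM), then washed three times with PBS. They were irradiated with white LED light (4.83 mW/cm²; 7 J/cm² corresponds to 24 min) at 37 °C. Survival, as % of initial density, was plotted against cumulative light fluence.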

Escherichia coli [9] = assay: Photobactericidal activity against Escherichia coli pretreated for 30 mins followed by compound wash out with subsequent irradiation with white light at 4.83 mW/cm2; assay type: functional, organism-based; in short: as §3
Staphylococcus aureus [10] = assay: Photobactericidal activity against Staphylococcus aureus CIP76.25 irradiated with white light at 4.83 mW/cm2 for 20 hrs; assay type: functional; details: CIP76.25, light or radiation study; in short: as §1
Staphylococcus aureus [11] = assay: Photobactericidal activity against Staphylococcus aureus at 1 uM after 30 mins by confocal laser scanning microscopy; assay type: functional, organism-based
In short: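 S. aureus inoculum was suspended in 1 µM conjugate for 30 min at 37 °C, washed three times with PBS, and imaged by confocal laser scanning microscopy at 100X to visualise bacteria-associated fluorescence.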

Staphylococcus aureus [12] = assay: Photobactericidal activity against Staphylococcus aureus pretreated for 30 mins followed by compound wash out with subsequent irradiation with white light at 4.83 mW/cm2; assay type: functional, organism-based; in short: as §3
Pseudomonas aeruginosa [13] = assay: Photobactericidal activity against Pseudomonas aeruginosa assessed as live bacterial cells with membrane integrity loss at 1 uM incubated for 30 mins followed by 1 washing by propidium iodide staining based flow cytometry; assay type: functional; in short: as §2

| Structure (SMILES) | MBC (Pseudomonas aeruginosa [1]) [µM] | MBC (Escherichia coli [2]) [µM] | MBC (Pseudomonas aeruginosa [3]) [µM] | MBC (Escherichia coli [4]) [µM] | Activity (Pseudomonas aeruginosa [5]) [%] | Activity (NHDF [6]) | Activity (NHDF [7]) | Activity (Pseudomonas aeruginosa [8]) | Activity (Escherichia coli [9]) | MBC (Staphylococcus aureus [10]) [µM] | Activity (Staphylococcus aureus [11]) | Activity (Staphylococcus aureus [12]) | Activity (Pseudomonas aeruginosa [13]) [%] |
| --- | --- | --- | --- | --- | --- | --- | --- | --- | --- | --- | --- | --- | --- |
| CCCCCCCC(=O)N[C@@H](CS)C(=O)N[C@H](C(=O)N[C@@H](CCCCN)C(=O)N[C@H]1CCNC(=O)[C@H]([C@@H](C)O)NC(=O)[C@H](CCCCN)NC(=O)[C@H](CCCCN)NC(=O)[C@H](CC(C)C)NC(=O)[C@@H](Cc2ccccc2)NC(=O)[C@H](CCCCN)NC1=O)[C@@H](C)O | > 100 | 50 (≈ 65.2 µg/mL) | > 100 | 50 (≈ 65.2 µg/mL) |  |  |  |  |  |  |  |  |  |
| CCCCCCCC(=O)N[C@@H](CSC1CC(=O)N(CCCCCC(=O)Nc2ccc(-c3c4nc(c(-c5cc[n+](C)cc5)c5ccc([nH]5)c(-c5cc[n+](C)cc5)c5nc(c(-c6cc[n+](C)cc6)c6ccc3[nH]6)C=C5)C=C4)cc2)C1=O)C(=O)N[C@H](C(=O)N[C@@H](CCN)C(=O)N[C@H]1CCNC(=O)[C@H]([C@@H](C)O)NC(=O)[C@H](CCN)NC(=O)[C@H](CCN)NC(=O)[C@H](CC(C)C)NC(=O)[C@@H](Cc2ccccc2)NC(=O)[C@H](CCN)NC1=O)[C@@H](C)O.[I-].[I-].[I-] (some centres not stated) | 10 | 0.5 | 2.5 | 1.2 to 5 | 80 | Non-Toxic | Non-Toxic | Active | Active | 0.8 | Active | Active | 80 |
